Reference: ChEMBL document CHEMBL3997808 (J Med Chem, 2017)

Key:
[1] = (§1) Displacement of (14-(2-{[3-({2-{[4-(cyanomethyl)phenyl]amino}-6-[(5-cyclopropyl-1H-pyrazol-3-yl)-amino]-4-pyrimidinyl}amino)propyl]amino}-2-oxoethyl)-16,16,18,18-tetramethyl-6,7,7a,8a,9,10,16,18-octahydrobenzo[2'',3'']indolizino-[8'',7'':5',6']pyrano[3',2':3,4]pyrido[1,2-a]indol-5-ium-2-sulfonate from rat RIP1 (1 to 377 residues) expressed in baculovirus infected insect cells measured for 50 mins by fluorescence polarization assay
Procedure, shortened: (§2)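 Competitive FP binding assay in which test compounds displace a fluorescently labeled ATP-competitive ligand from RIP1.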

Mus musculus [2] = assay: Protection against TNF-induced lethal shock in mouse assessed as reduction in body temperature loss at 50 mg/kg, po pretreated for 15 mins followed by TNF-stimulation measured after 6 hrs relative to control; format: functional; parameters: scale not given: the % may be the effect or the level left
Mus musculus [3] = assay: Protection against TNF/zVAD-induced lethal shock in mouse assessed as reduction in body temperature loss at 50 mg/kg, po pretreated for 15 mins followed by TNF/zVAD-stimulation measured after 3 hrs relative to control; format: functional; parameters: scale not given: the % may be the effect or the level left
Mus musculus [4] = assay: In vivo inhibition of RIP1 in po dosed mouse model of TNF-induced lethal shock assessed as plasma concentration required for reduction in body temperature loss pretreated for 15 mins followed by TNF-stimulation measured after 6 hrs; format: functional, organism-based
[5] = as §1, with “rabbit” for “rat”, “371” for “377”; parameters: species or system Oryctolagus cuniculus; procedure, shortened: as §2
Mus musculus [6] = assay: In vivo inhibition of RIP1 in po dosed mouse model of TNF/zVAD-induced lethal shock assessed as plasma concentration required for reduction in body temperature loss pretreated for 15 mins followed by TNF-stimulation measured after 3 hrs; format: functional, organism-based
Mus musculus [7] = assay: Protection against TNF/zVAD-induced lethal shock in mouse assessed as reduction in body temperature loss at 3 mg/kg, po pretreated for 15 mins followed by TNF/zVAD-stimulation measured after 3 hrs relative to control; format: functional; parameters: scale not given: the % may be the effect or the level left
[8] = molecular target: T1, Receptor-interacting serine/threonine-protein kinase 1 (Homo sapiens) (UniProt Q13546)
T1 sequence (whole entry): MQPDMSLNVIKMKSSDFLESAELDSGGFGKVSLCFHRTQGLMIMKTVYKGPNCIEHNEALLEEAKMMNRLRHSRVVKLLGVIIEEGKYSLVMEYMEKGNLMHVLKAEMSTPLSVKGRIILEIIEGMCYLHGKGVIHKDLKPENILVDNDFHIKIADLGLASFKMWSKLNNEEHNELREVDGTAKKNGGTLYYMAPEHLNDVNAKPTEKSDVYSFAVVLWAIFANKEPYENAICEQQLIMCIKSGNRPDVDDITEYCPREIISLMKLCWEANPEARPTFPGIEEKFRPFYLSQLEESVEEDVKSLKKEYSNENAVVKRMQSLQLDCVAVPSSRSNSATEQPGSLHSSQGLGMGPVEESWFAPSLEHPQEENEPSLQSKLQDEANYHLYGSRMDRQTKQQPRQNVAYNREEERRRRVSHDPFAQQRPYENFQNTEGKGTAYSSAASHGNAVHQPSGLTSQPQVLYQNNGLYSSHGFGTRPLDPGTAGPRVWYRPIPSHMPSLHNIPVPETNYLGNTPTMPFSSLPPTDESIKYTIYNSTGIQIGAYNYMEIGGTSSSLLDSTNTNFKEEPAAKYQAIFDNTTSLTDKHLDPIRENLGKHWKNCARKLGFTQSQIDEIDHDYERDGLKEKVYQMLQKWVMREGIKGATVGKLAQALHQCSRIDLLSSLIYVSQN

[9] = Inhibition of RIP1 in cynomolgus monkey whole blood assessed as reduction in TNFalpha/[…]/zVAD FMK/SMAC mimetic RMT 5265-IL-1beta production after 6 hrs by sandwich ELISA; settings: Macaca fascicularis
Procedure, shortened: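 Heparinized venous cynomolgus whole blood was stimulated with stocks of TNF (200 ng/mL), QVD-OPh or zVAD.fmk (400 μM) and RMT 5265 (20 μM), with stock values as printed. Compound was a 5-fold dilution series, top 5 μM, in RPMI/1% FBS/1% DMSO. Incubation was 6 h at 37 °C, 5% CO2, then PBS dilution and centrifugation. Supernatant IL-1β was read by sandwich ELISA.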

Mus musculus [10] = assay: Protection against TNF-induced lethal shock in mouse assessed as reduction in body temperature loss at 10 mg/kg, po pretreated for 15 mins followed by TNF-stimulation measured after 6 hrs relative to control; format: functional; parameters: scale not given: the % may be the effect or the level left
[11] = as §1, with “monkey” for “rat”, “379” for “377”; parameters: species or system Macaca mulatta; procedure, shortened: as §2
[12] = as §1, with “dog” for “rat”, “373” for “377”; parameters: species or system Canis lupus familiaris; procedure, shortened: as §2
Mus musculus [13] = assay: Protection against TNF-induced lethal shock in mouse assessed as reduction in body temperature loss at 3 mg/kg, po pretreated for 15 mins followed by TNF-stimulation measured after 6 hrs relative to control; format: functional; parameters: scale not given: the % may be the effect or the level left
Mus musculus [14] = assay: Protection against TNF/zVAD-induced lethal shock in mouse assessed as reduction in body temperature loss at 10 mg/kg, po pretreated for 15 mins followed by TNF/zVAD-stimulation measured after 3 hrs relative to control; format: functional; parameters: scale not given: the % may be the effect or the level left
[15] = as §1, with “mini pig” for “rat”, “375” for “377”; parameters: species or system Sus scrofa; procedure, shortened: as §2

**Q.** Which IC50 [1] does the source give for `CN1C(=O)[C@@H](NC(=O)c2n[nH]c(Cc3ccccc3)n2)COc2ccccc21` [GSK2982772] here?
**A.** The IC50 was 2000 nM.

**Q.** What about the Activity (Mus musculus [2]) of the same compound?
**A.** The Activity was 87%.

**Q.** What about the Activity (Mus musculus [3]) of the same compound?
**A.** The Activity was 93%.

**Q.** What about the IC50 (Mus musculus [4]) of the same compound?
**A.** Its IC50 is 1000 nM.

**Q.** And the IC50 [5]?
**A.** Its IC50 is 790 nM.

**Q.** And the IC50 (Mus musculus [6])?
**A.** The IC50 was 3200 nM.

**Q.** What about the Activity (Mus musculus [7]) of the same compound?
**A.** The Activity was 13%.

**Q.** What about the T1/2 [8] of the same compound?
**A.** Its T1/2 is 1.87 h.

**Q.** What about the IC50 [9] of the same compound?
**A.** Its IC50 is 4 nM.

**Q.** And the Activity (Mus musculus [10])?
**A.** Its Activity is 80%.

**Q.** What about the IC50 [11] of the same compound?
**A.** The IC50 was 20 nM.

**Q.** And the IC50 [12]?
**A.** The IC50 was 5000 nM.

**Q.** What about the Activity (Mus musculus [13]) of the same compound?
**A.** Its Activity is 68%.

**Q.** What about the Activity (Mus musculus [14]) of the same compound?
**A.** Its Activity is 63%.

**Q.** What about the IC50 [15] of the same compound?
**A.** Its IC50 is greater than 10000 nM.
